The full list was thinned out, with hits kept by preference.
RORa inhibitor: RORA (human) inhibition; P35398; CHO-K1 Gal4-RORA LBD luciferase reporter, luminescence; inhibition, % at 10 µM; 65,000 compounds, 0.43% hits; AID 561;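 active means inhibition above the mean of all tested compounds plus 3 SD, cut at about 52% in these data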
Target sequence (P35398 whole entry, looked up, the tested form may be a part): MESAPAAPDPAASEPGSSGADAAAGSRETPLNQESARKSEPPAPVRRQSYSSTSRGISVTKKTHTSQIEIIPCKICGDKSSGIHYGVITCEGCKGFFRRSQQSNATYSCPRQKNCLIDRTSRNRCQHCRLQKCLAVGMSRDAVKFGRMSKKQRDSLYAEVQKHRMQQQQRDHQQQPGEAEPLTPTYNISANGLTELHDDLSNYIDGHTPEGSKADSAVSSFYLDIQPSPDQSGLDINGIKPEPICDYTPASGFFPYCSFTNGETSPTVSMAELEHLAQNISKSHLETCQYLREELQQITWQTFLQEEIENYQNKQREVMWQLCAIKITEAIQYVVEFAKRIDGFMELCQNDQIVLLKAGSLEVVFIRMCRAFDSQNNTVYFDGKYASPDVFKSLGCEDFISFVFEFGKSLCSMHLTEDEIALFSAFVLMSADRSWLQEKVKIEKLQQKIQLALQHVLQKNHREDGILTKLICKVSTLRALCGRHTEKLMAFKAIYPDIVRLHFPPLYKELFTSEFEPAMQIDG
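System: transiently transfected CHO-K1 cells, Gal4-DBD/human RORA-LBD fusion plus 5xGal4-luciferase reporter. Doses: one dose of 10 µM final. Timing: 20 h compound treatment, 37 °C. Measured by: luminescence. Evaluation: % inhibition of basal luciferase versus +RORA/-RORA DMSO controls. Benchmarks: mock-transfected cells as 100%, +RORA DMSO cells as 0%. Replicates: single test per compound.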
Numbers stand for hits; i = inactive.

SMILES | RORa inhibitor
C=CCNC(=O)c1ccccc1NC(=O)c1ccccc1 | i
COc1ccc(S(=O)(=O)CCC(=O)NC2CCCCC2)cc1 | i
O=C(Nc1ccon1)c1cccc(C(F)(F)F)c1 | i
COc1ccc(OCc2cccc(C(=O)O)c2)cc1 | 94.1
CCOC(=O)N1CCN(C(=O)CSc2nnc(Cc3ccccc3)o2)CC1 | i
O=C(NC1CCCCC1)C1CCN(S(=O)(=O)N2CCOCC2)CC1 | i
Cc1cc(C)n(-c2ccc3cccc(NS(C)(=O)=O)c3n2)n1 | 67
Cn1nnc(NC(=O)c2cccc(OCc3ccccc3)c2)n1 | i
O=c1cc(-c2c(F)c(F)c(F)c(F)c2F)oc2c(F)c(F)c(F)c(F)c12 | 83.9
OC1CCCCC1Sc1nc2ccccc2s1 (centres undefined) | i
CCN(CC)S(=O)(=O)c1ccc2c(c1)c(=O)c(C(=O)N1CCN(c3ccccc3)CC1)cn2C | i
O=S1(=O)C=C(Sc2nc3ccccc3s2)c2ccccc21 | 88.1
CCOC(=O)N1CCN(C2=NC3(CCCCC3)C(C#N)C(=O)N2)CC1 (centres undefined) | i
O=C(NC1CC1)c1ccc(-c2nc3ccccc3s2)s1 | 80.9
COc1ccc(C2=Nn3c(nnc3-c3ccccc3OC)SC2)cc1OC | 55
c1ccc(-n2nc3c(ccc4cnnc43)[nH]2)cc1 | i
COc1ccc(N(CC(=O)NCc2ccco2)S(C)(=O)=O)cc1Cl | i
Clc1ccc(-c2nn3c(Cn4cnc5ccccc54)nnc3s2)c(Cl)c1 | i
Cc1cc(C(=O)CSc2nnc(-c3ccccc3)n2-c2ccccc2)c(C)n1-c1ncn[nH]1 | i
CN1CCN(C(=O)c2ccc(COc3ccc(Cl)cc3Cl)cc2)CC1 | i
Cc1cccc(C)c1OCc1nnc(SCC(=O)Nc2ccccc2F)o1 | i
O=C(CSc1nnc(NC(=O)CN2CCOCC2)s1)Nc1ccccc1 | i
Cc1c(C)[n+](=O)c(-c2ccco2)c(C)n1[O-] | i
O=C(CN(Cc1ccco1)S(=O)(=O)c1cccs1)Nc1ccccc1C(F)(F)F | i
C(=N\n1cnnc1)/c1cccc(Oc2ccccc2)c1 | i
SMILES | RORa inhibitor
COC(=O)Cn1nc(-c2ccccc2)n(-c2ccccc2)c1=S | i
CCOC(=O)CN1CC23C=CC(O2)C(C(=O)Nc2ccc(F)c(C)c2)C3C1=O (centres undefined) | i
Cc1cc(C)nc(SC2=CS(=O)(=O)c3ccccc32)n1 | 64.9
CC(C)C1N=C2c3ccccc3N=C(SCC#N)N2C1=O (centres undefined) | i
Cc1ccc(-n2ncc3c(N4CCC(C(N)=O)CC4)ncnc32)c(C)c1 | i
CCc1nc(C)cn1S(=O)(=O)c1cc(Br)ccc1OC | i
COC(=O)c1cc(-c2ccccc2)n(CC(=O)O)c1C | i
CCCc1cc(N2CCCC(C(=O)Nc3ccc(OC)cc3OC)C2)n2ncnc2n1 (centres undefined) | i
CCOc1ccc2nc(N3CCC(C(=O)N4CCN(c5ncccn5)CC4)CC3)sc2c1 | i
COc1ccc(CCNC(=O)C2CCCN(C(=O)N(C)C)C2)c(OC)c1 (centres undefined) | i
COc1ccc(S(=O)(=O)NCCc2ccc(F)cc2)cc1 | i
CC(C)C(=O)Nc1ccc(NC(=O)c2ccccc2Cl)nc1 | i
CS(=O)(=O)c1ccc2nc(NC(=O)c3ccco3)sc2c1 | i
Cc1csc(SCCn2c(N3CCCC3)nc3c2c(=O)[nH]c(=O)n3C)n1 | i
CCC(C)NC(=O)C1CCCN(C(=O)Nc2ccc(F)cc2)C1 (centres undefined) | i
CCCN(CCC)S(=O)(=O)c1ccc(C(=O)Nc2nnc(-c3cccc(OC)c3)o2)cc1 | i
CCOC(=O)Cc1csc(NC(=O)CCS(=O)(=O)Cc2ccccc2)n1 | i
O=C1CCC/C1=c1\s/c(=C\c2cccnc2)c(=O)n1-c1ccccc1 | i
Cc1cccc(-n2ncc3c(N4CCC5(CC4)OCCO5)ncnc32)c1 | i
CC1=CC(=C2C(=O)c3ccccc3C2=O)C=C(C)O1 | i
COC(=O)c1c(C(=O)OC)c2oc3ccccc3n2c1Cl | i
O=S(=O)(c1ccc(S(=O)(=O)N2CCCC2)cc1)N1CCCCCC1 | i
O=C(CCCCn1c(=O)c2ccccc2n(CC(=O)NC2CCCC2)c1=O)NCc1ccco1 | i
O=C(Nc1cccc(F)c1)C1CCN(C(=O)Cc2ccccc2)CC1 | i
O=C(Nc1ccc(Cl)cc1)N1CC=CCC1 | i
SMILES | RORa inhibitor
CCOC(=O)N1CCN(C(=O)C(c2ccccc2)c2ccccc2)CC1 | i
O=C(NCCCn1ccnc1)c1csc2ccccc12 | i
O=S(=O)(Cc1ccccc1)N1CCc2ccccc21 | i
Cc1cc(-c2nnco2)c(C)n1-c1ccccc1 | i
CCc1ccccc1NC(=O)COC(=O)C1CC(=O)N(c2ccc(F)cc2)C1 (centres undefined) | i
Cc1nc(N2CCC3(CC2)OCCO3)c2nnn(Cc3ccccc3F)c2n1 | i
O=C(NCc1ccco1)c1ccc2nc3sc4c(c3c(=O)n2c1)CCCC4 | 56.0
COc1ccc(CCNS(=O)(=O)c2cn(C)c(=O)n(C)c2=O)cc1OC | i
CCN1CCN(Cc2ccc(NC(=O)Nc3ccccc3OC)cc2)CC1 | i
COc1ccc(OC)c(-n2nnnc2SCC(=O)Nc2ccc(C(=O)N3CCCCC3)cc2)c1 | i
CCOC(=O)C1=C(C)Nc2nc(SCC)[nH]c(=O)c2C1c1ccncc1 (centres undefined) | i
COc1cc2c(cc1OC)C(C)N(C(=O)c1cc3ccccc3o1)CC2 (centres undefined) | 64
Brc1cccc(-c2nnc(-c3ccccc3)o2)c1 | i
COc1ccc2c(c1OC)C(=O)N1C2SC[C@H]1C(=O)NC1CC(C)(C)NC(C)(C)C1 (some centres undefined) | i
CCOC(=O)CS(=O)(=O)c1nc(-c2ccc(F)cc2)cc(C(F)(F)F)n1 | 60.9
Cc1cc(C(=O)CSc2nc3ccccc3[nH]2)c(C)n1C | i
Cc1cc(C(=O)OCC(=O)N2C(C)CCCC2C)c(C)o1 (centres undefined) | i
CS(=O)(=O)Nc1ccc(S(=O)(=O)NCCc2ccccc2)cc1 | i
c1ccc(-n2ncc3c(N4CCCCC4)ncnc32)cc1 | 62
CCOC(=O)N1CCC(NC(=O)Cn2cc3c(n2)CCCC3)CC1 | i
c1ccc(-n2ncc3c(NC4CCCCCC4)ncnc32)cc1 | i
CCOC(=O)C1=Nc2ccccc2C1=[N+]=[N-] | 75.8
CCOC(=O)c1[nH]c(C)c(C(=O)Nc2ccc(F)cc2)c1C | i
Cc1ccc(S(=O)(=O)NCc2ccncc2)cc1 | 56.5
CCCCOC(=O)c1[nH]c2c(c1C)C(=O)CC(c1cc(OC)c(OC)c(OC)c1)C2 (centres undefined) | 63.6
SMILES | RORa inhibitor
O=C(Nc1ccc(Cc2ccncc2)cc1)c1ccco1 | i
CCS(=O)(=O)N1CCC(C(=O)NCCCN2CCCC2)CC1 | i
COC(=O)c1cc2ccsc2n1CC(=O)Nc1cc(Cl)ccc1OC | i
Cc1ccc(S(=O)(=O)Nc2cccc3ncccc23)s1 | 80.2
CCCCOCCCNC(=O)c1c(-c2ccccc2)noc1C | i
Cc1cc(C)n(S(=O)(=O)c2ccc3ccccc3c2)n1 | i
Cn1c(Cn2c(=O)sc3ccccc32)nnc1SCC(=O)N1CCc2ccccc21 | i

Screening data from PubChem BioAssay.
